From PubChem BioAssay
The source made the active and inactive calls.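 How the source made its calls, unless noted: active means viability loss from added drug above about 55%, and viability with drug at most 40%, in both replicates (limit read from the data, passing the limit was not always enough); inconclusive means both conditions met in only one replicate; inactive means neither replicate meets both conditions.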

What was measured:
[1] = SK-BR-3 cell growth inhibitors, pilot screen, 24 h, human (AID 572;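 active means viability at or below 10% of carrier control in both of two separate runs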;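 further: compound exposure lasted between 18 and 24 h rather than exactly 24 h; 100% = carrier-treated control wells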); conditions: SK-BR-3 viability, CellTiter-Glo luminescence, at 10 µM, stronger effect = lower value
[2] = HUVEC growth inhibition – cell-based, human, primary screen (AID 575;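 active means viability at or below 30% in both replicate assays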;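 further: 100% = median of untreated cell wells with 0.1% DMSO on each plate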); conditions: HUVEC proliferation, CellTiter-Glo luminescence, 72 h; at 10 µM; stronger effect = lower value
Outline: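 Test system: primary human umbilical vein endothelial cells. Quantity: 1250 cells/well. Compound: single 10 µM dose, 0.1% DMSO, from 5x medium stock. Timing: 72 h treatment at 37 °C. Detection: ATP-based CellTiter-Glo luminescent read. Benchmarks: vehicle and MePR control wells. Format: 384-well plates coated with collagen.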

[3] = growth inhibitors of H69AR lung tumor, primary screen, human, duplicate replicates (AID 580;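 active means viability at or under a set limit in both replicates, limit being median viability minus 3 SD, cut at about 48% in these data, passing the limit was not always enough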;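 further: 100% = mean luminescence of untreated wells and 0% = no signal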); conditions: H69AR lung tumor cells viability, ATP luminescence, 72 h; at 10 µM; stronger effect = lower value
[4] = reversal of MRP1-mediated doxorubicin resistance, pilot screen, H69AR cells, doxorubicin co-treatment (AID 601); conditions: CellTiter-Glo, 72 h, at 10 µM; for differential viability (reversal): stronger effect = higher value
[5] = 384-well plate pilot, post-Golgi transport modulator project, inhibition of yeast transport mutant growth (AID 636; in the data active means inhibition above about 31%); conditions: absorbance 615 nm, about 18 h, stronger effect = higher value
[6] = growth suppression of yeast trafficking mutant, preliminary HTS, modulators of trafficking downstream of Golgi apparatus project, 1536-format plate, OD 615 nm (AID 637; in the data active means inhibition above about 30%); conditions: yeast transport mutant growth, absorbance 615 nm, 18 h; stronger effect = higher value
[7] = H69AR cells + 2 uM doxorubicin, measured here: viability with 2 uM doxorubicin, stronger effect = lower value
[8] = H69AR cells, compound alone cytotoxicity

Compound	viability [1]	viability [2]	viability [3]	differential viability (reversal) ([4]; H69AR cells + 2 uM doxorubicin)	viability [4, 7]	viability [4, 8]	inhibition [5]	inhibition [6]
CC1(C)S[C@@H]2[C@H](NC(=O)[C@H](C(=O)O)c3ccsc3)C(=O)N2[C@H]1C(=O)O	105% (inactive)	91.5% (inactive)	102% (inactive)	2.32% (inactive)	99.3%	102%	-0.26% (inactive)	-0.17% (inactive)
COC(=O)CN(Cc1ccco1)S(=O)(=O)c1ccccc1	98% (inactive)	102% (inactive)	77.6% (inactive)	-3.33% (inactive)	80.9%	77.6%	-2.67% (inactive)	-0.91% (inactive)
COc1ccc(NC(=O)CSc2nc(C)cc(C(F)(F)F)n2)cc1	91% (inactive)	103% (inactive)	87.4% (inactive)	3.33% (inactive)	84.1%	87.4%	-6.44% (inactive)	-4.91% (inactive)
Cc1nnc(SCc2nnc(-c3ccccc3Br)o2)n1-c1ccccc1	86% (inactive)	87.5% (inactive)	90.2% (inactive)	-3.37% (inactive)	93.6%	90.2%	0.41% (inactive)	0% (inactive)
CC(=O)c1n[nH]nc1NC(=O)c1ccccc1	120% (inactive)	97.6% (inactive)	89.9% (inactive)	-6.65% (inactive)	96.6%	89.9%	-1.69% (inactive)	0.16% (inactive)
CNC(=O)CSc1nc2c(c(=O)n(C)c(=O)n2C)n1Cc1ccc(C)cc1	100% (inactive)	92.4% (inactive)	96.2% (inactive)	16.2% (inactive)	79.9%	96.2%	-2% (inactive)	-7.45% (inactive)
CCn1c(SCC(=O)Nc2ccccc2N2CCCCC2)nc2c1c(=O)n(C)c(=O)n2C	113% (inactive)	75.4% (inactive)	73.9% (inactive)	1.19% (inactive)	72.7%	73.9%	-6.13% (inactive)	3.09% (inactive)
CN1[C@@H](CC(=O)c2ccccc2)CCC[C@H]1C[C@H](O)c1ccccc1	63% (inactive)	81.4% (inactive)	84.1% (inactive)	-4.62% (inactive)	88.7%	84.1%	1.95% (inactive)	0.67% (inactive)
COc1ccc(-n2ncc3c(NCc4cccs4)ncnc32)cc1	120% (inactive)	90.5% (inactive)	73.3% (inactive)	17.6% (inactive)	55.8%	73.3%	-6.71% (inactive)	-1.64% (inactive)
O=C(COC(=O)CCC1CCCC1)Nc1ccc(Cl)cn1	107% (inactive)	101% (inactive)	98.6% (inactive)	5.36% (inactive)	93.2%	98.6%	0% (inactive)	-1.45% (inactive)
COc1ccc(Cn2nnnc2CN2CCOCC2)cc1	100% (inactive)	97.4% (inactive)	96.7% (inactive)	-5.83% (inactive)	102%	96.7%	-6.85% (inactive)	-0.81% (inactive)
CCCC1O[C@@H]2C[C@H]3[C@@H]4CCC5=CC(=O)C=C[C@]5(C)[C@H]4[C@@H](O)C[C@]3(C)[C@]2(C(=O)CO)O1 (stereo partly drawn)	109% (inactive)	82.4% (inactive)	79.6% (inactive)	0.52% (inactive)	79.1%	79.6%	1.04% (inactive)	-3.83% (inactive)
Cc1nnc(SCc2ccccc2F)n1NCc1cccs1	100% (inactive)	93.6% (inactive)	89% (inactive)	-0.635% (inactive)	89.7%	89%	-6.85% (inactive)	5% (inactive)
COc1ccccc1NC1=NC(c2ccc(Cl)cc2)N=C(N)N1 (stereo not drawn)	91% (inactive)	68.2% (inactive)	10% (active)	-30.4% (inactive)	40.5%	10%	-5.27% (inactive)	0% (inactive)
Cc1ccc(N(C(C)C(=O)Nc2ccc(S(=O)(=O)N3CCOCC3)cc2)S(C)(=O)=O)cc1 (stereo not drawn)	87% (inactive)	106% (inactive)	99.8% (inactive)	-6.04% (inactive)	106%	99.8%	-6.3% (inactive)	-7.9% (inactive)
O=C(O)CCN(CCC(=O)O)c1nnc(SCc2ccccc2)s1	91% (inactive)	107% (inactive)	93.6% (inactive)	7.11% (inactive)	86.5%	93.6%	-6.16% (inactive)	-3.55% (inactive)
c1cncc(C2Nc3ccccc3-c3nc4ccccc4n32)c1 (stereo not drawn)	90% (inactive)	98.1% (inactive)	78.7% (inactive)	-12.2% (inactive)	90.9%	78.7%	-2.53% (inactive)	0.91% (inactive)
COc1ccc(NC(=O)Cn2nnc(-c3ccccc3F)n2)cc1Cl	116% (inactive)	104% (inactive)	95.5% (inactive)	3.27% (inactive)	92.3%	95.5%	-8.22% (inactive)	0.18% (inactive)

Compound	viability [1]	viability [2]	viability [3]	differential viability (reversal) ([4]; H69AR cells + 2 uM doxorubicin)	viability [4, 7]	viability [4, 8]	inhibition [5]	inhibition [6]
CC(=O)[C@H]1CC[C@H]2[C@@H]3CCC4=CC(=O)CC[C@]4(C)[C@H]3[C@H](O)C[C@]12C	87% (inactive)	83.6% (inactive)	100% (inactive)	3.85% (inactive)	96.6%	100%	2.08% (inactive)	-6.83% (inactive)
O=C(Cn1c(-c2cncs2)nc2ccccc21)NC1CCCC1	96% (inactive)	103% (inactive)	106% (inactive)	19.1% (inactive)	86.5%	106%	-4.05% (inactive)	5.09% (inactive)
COC(=O)Cn1c(CCS(=O)(=O)c2ccc(C)cc2)nc2ccccc21	99% (inactive)	96.5% (inactive)	76.4% (inactive)	6.58% (inactive)	69.8%	76.4%	-0.91% (inactive)	-1.64% (inactive)
CCOc1cc2[nH]c(=O)n(CCCCC(=O)NCc3ccco3)c(=O)c2cc1OCC	88% (inactive)	90.7% (inactive)	82.5% (inactive)	-12.7% (inactive)	95.3%	82.5%	-2.34% (inactive)	1.97% (inactive)
COC(=O)Nc1ccc(S(=O)(=O)N2CCCCCC2)cc1	99% (inactive)	93.7% (inactive)	80.3% (inactive)	-10.7% (inactive)	91%	80.3%	-10.1% (inactive)	-2% (inactive)
Cc1cc(C)cc(-n2nnc(C(=O)NCc3ccc4c(c3)OCO4)c2N)c1	106% (inactive)	88.5% (inactive)	97.7% (inactive)	-6.51% (inactive)	104%	97.7%	-5.19% (inactive)	0% (inactive)
COc1ccc(NC(=O)CCc2ccccc2)cc1NC(=O)c1ccco1	64% (inactive)	58.4% (inactive)	56.6% (inactive)	-20.6% (inactive)	77.2%	56.6%	-7.12% (inactive)	9.68% (inactive)
CC(=O)OCC(=O)[C@@]12OC(C)(C)O[C@@H]1C[C@H]1[C@@H]3C[C@H](F)C4=CC(=O)C=C[C@]4(C)[C@@]3(F)[C@@H](O)C[C@@]12C	104% (inactive)	62.1% (inactive)	106% (inactive)	2.31% (inactive)	104%	106%	0.65% (inactive)	-1.83% (inactive)
COc1ccc2cc3cc(C(=O)NCC4CCCO4)oc3nc2c1 (stereo not drawn)	128% (inactive)	84.8% (inactive)	88.1% (inactive)	4.77% (inactive)	83.4%	88.1%	1.69% (inactive)	3.44% (inactive)
COc1ccc2cnn(-c3ccccc3C)c(=O)c2c1OC	88% (inactive)	85.5% (inactive)	106% (inactive)	-1.29% (inactive)	108%	106%	-3.24% (inactive)	0.55% (inactive)
COc1ccccc1N1CCN(C(CNS(=O)(=O)c2cc(F)ccc2F)c2cccnc2)CC1 (stereo not drawn)	95% (inactive)	110% (inactive)	92.8% (inactive)	2.69% (inactive)	90.2%	92.8%	-2.97% (inactive)	4% (inactive)
COc1ccc(S(=O)(=O)Nc2ccc(Cl)cn2)c(C)c1C	100% (inactive)	107% (inactive)	88.5% (inactive)	0.69% (inactive)	87.8%	88.5%	-0.93% (inactive)	0% (inactive)
O=C(CCn1c(=O)c2ccccc2n(CC(=O)NCCC2=CCCCC2)c1=O)NCc1ccco1	99% (inactive)	90.9% (inactive)	92.2% (inactive)	5.12% (inactive)	87%	92.2%	-5.06% (inactive)	-2.79% (inactive)
Nc1nc2c(ncn2COCCO)c(=O)[nH]1	97% (inactive)	86.9% (inactive)	98.9% (inactive)	3.38% (inactive)	95.5%	98.9%	0.65% (inactive)	3% (inactive)
C1CCN=C(Nc2nc3c(s2)CCCC3)CC1	104% (inactive)	109% (inactive)	89.4% (inactive)	7.56% (inactive)	81.9%	89.4%	-5.6% (inactive)	-1.45% (inactive)
Clc1cccc(-c2nnc3sc(-c4ccccc4)nn23)c1	86% (inactive)	124% (inactive)	89.5% (inactive)	-3.02% (inactive)	92.6%	89.5%	-0.27% (inactive)	-4% (inactive)
COC(=O)c1ccc(COc2ccc(C3C4=C(CCCC4=O)Nc4onc(C)c43)cc2)cc1 (stereo not drawn)	104% (inactive)	82.3% (inactive)	94.7% (inactive)	2.04% (inactive)	92.7%	94.7%	-5.19% (inactive)	-3.93% (inactive)
CCc1c(C)nc2ncnn2c1NCCc1ccc(OC)c(OC)c1	64% (inactive)	103% (inactive)	80.6% (inactive)	-0.53% (inactive)	81.1%	80.6%	-7.03% (inactive)	-0.18% (inactive)
